Measurements as given in ChEMBL document CHEMBL4732226, “Discovery of a potent G-protein-coupled receptor 119 agonist for the treatment of type 2 diabetes” (Bioorg Med Chem, 2021).
The source made the active and inactive calls. No cut-off for these calls is given here.

How the values were obtained:
[1] = Elimination rate constant in Wistar rat at 10 mg/kg, po up to 24 hrs; type: ADME, organism-based; settings: in vivo
Procedure, shortened: (§1)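 Single oral dose at 10 mg/kg given to male Wistar rats and to Beagle dogs; bioavailability also determined in both species.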

[2] = Toxicity in male Wistar rat assessed as globulin level at 400 mg/kg, po after 28 days (reference value: 2.62 +/- 0.12 g/dl); type: organism-based; settings: in vivo, 672 h, time 28 day
[3] = Toxicity in male Wistar rat assessed as creatinine level at 100 mg/kg, po after 28 days (reference value: 0.61 +/- 0.04 mg/dl); type: organism-based; settings: in vivo, 672 h, time 28 day
[4] = AUC(0 to t) in Wistar rat at 10 mg/kg, po up to 24 hrs; type: ADME, organism-based; set-up: route oral, dose 10 mg/kg, time <=24; settings: in vivo; procedure, shortened: as §1
[5] = Toxicity in female Wistar rat assessed as albumin level at 200 mg/kg, po after 28 days (reference value: 3.57 +/- 0.14 g.dl); type: organism-based; settings: in vivo, 672 h, time 28 day
[6] = Toxicity in male Wistar rat assessed as ratio of kidney to body weight at 400 mg/kg, po after 28 days (reference value: 0.787 +/- 0.078); type: organism-based; settings: in vivo, 672 h, time 28 day
[7] = Toxicity in male Wistar rat assessed as albumin level at 400 mg/kg, po after 28 days (reference value: 3.56 +/- 0.08 g.dl); type: organism-based; settings: in vivo, 672 h, time 28 day
[8] = Half life in Sprague-Dawley rat at 25 mg/kg, po up to 24 hrs; type: ADME, organism-based; settings: in vivo
Procedure, shortened: (§2)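 Male SD rats fasted overnight, water ad libitum, fed 4 h after dosing. Single oral gavage of 25 mg/kg as a homogeneous suspension in 0.5% Tween 80 in 0.5% Na-CMC. Blood drawn into Na-heparin tubes at 0.25, 0.5, 1, 2, 4, 6, 8 and 24 h; plasma stored at -70°C. Parameters by non-compartmental analysis, with C0 taken as zero and BLQ samples set to zero.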

[9] = Toxicity in male Wistar rat assessed as ALP level at 200 mg/kg, po after 28 days (reference value: 174.77 +/- 25.42 U/L); type: organism-based; settings: in vivo, 672 h, time 28 day
[10] = Toxicity in male Wistar rat assessed as ratio of adrenals to body weight at 400 mg/kg, po after 28 days (reference value: 0.020 +/- 0.003); type: organism-based; settings: in vivo, 672 h, time 28 day
[11] = Toxicity in male Wistar rat assessed as glucose level at 100 mg/kg, po after 28 days (reference value: 89.02 +/- 13.41 mg/dl); type: organism-based; settings: in vivo, 672 h, time 28 day
[12] = Toxicity in female Wistar rat assessed as creatinine level at 100 mg/kg, po after 28 days (reference value: 0.6 +/- 0.04 mg/dl); type: organism-based; settings: in vivo, 672 h, time 28 day
Rattus norvegicus = test: Antidiabetic activity in Sprague-Dawley rat assessed as reduction in HFD-induced body weigh gain at 25 to 50 mg/kg/day, po for 28 days; type: functional, organism-based; settings: dose 25-50 mg/kg/day, time 28.0 day
Procedure, shortened: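 Male SD rats were fed high-fat diet for 12 weeks, with a normal-chow group alongside, then split into 4 treatment groups. Oral dosing at 25 or 50 mg/kg/day for 28 days in PG450/Tween 80/0.1% Na-CMC (5:5:90). Body weight recorded daily.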

[13] = Toxicity in female po dosed Wistar rat after 28 days; type: organism-based; settings: in vivo, time 28 day
Procedure, shortened: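 Repeated-dose oral gavage study in Wistar rats, 10 per sex per group, at 100, 200 and 400 mg/kg once daily for 28 days. Clinical signs, mortality, neurobehaviour, food intake, body weight and ophthalmic examination were monitored, followed by blood biochemistry, organ weights and histopathology on day 29.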

[14] = Toxicity in male Wistar rat assessed as ratio of heart to body weight at 100 mg/kg, po after 28 days (reference value: 0.333 +/- 0.036); type: organism-based; settings: in vivo, 672 h, time 28 day
[15] = Toxicity in female Wistar rat assessed as ratio of thymus to body weight at 400 mg/kg, po after 28 days (reference value: 0.260 +/- 0.025); type: organism-based; settings: in vivo, 672 h, time 28 day
[16] = Toxicity in female Wistar rat assessed as AST level at 400 mg/kg, po after 28 days (reference value: 128.84 +/- 21.42 U/L); type: organism-based; settings: in vivo, 672 h, time 28 day
[17] = Toxicity in female Wistar rat assessed as ALP level at 100 mg/kg, po after 28 days (reference value: 100.14 +/- 21.98 U/L); type: organism-based; settings: in vivo, 672 h, time 28 day
[18] = Toxicity in female Wistar rat assessed as ratio of uterus to body weight at 400 mg/kg, po after 28 days (reference value: 0.335 +/- 0.108); type: organism-based; settings: in vivo, 672 h, time 28 day
[19] = Toxicity in female Wistar rat assessed as ratio of liver to body weight at 400 mg/kg, po after 28 days (reference value: 3.219 +/- 0.221); type: organism-based; settings: in vivo, 672 h, time 28 day
[20] = Toxicity in male Wistar rat assessed as AST level at 100 mg/kg, po after 28 days (reference value: 119.4 +/- 9.3 U/L); type: organism-based; settings: in vivo, 672 h, time 28 day
[21] = Toxicity in female Wistar rat assessed as urea level at 200 mg/kg, po after 28 days (reference value: 48.09 +/- 5.3 mg/dl); type: organism-based; settings: in vivo, 672 h, time 28 day
[22] = Elimination rate constant in Sprague-Dawley rat at 25 mg/kg, po up to 24 hrs; type: ADME, organism-based; settings: in vivo; procedure, shortened: as §2
[23] = Tmax in Wistar rat at 10 mg/kg, po up to 24 hrs; type: ADME, organism-based; settings: in vivo; procedure, shortened: as §1
[24] = Toxicity in male Wistar rat assessed as ratio of thymus to body weight at 400 mg/kg, po after 28 days (reference value: 0.148 +/- 0.023); type: organism-based; settings: in vivo, 672 h, time 28 day
[25] = Toxicity in female Wistar rat assessed as ratio of thymus to body weight at 200 mg/kg, po after 28 days (reference value: 0.260 +/- 0.025); type: organism-based; settings: in vivo, 672 h, time 28 day
[26] = Toxicity in male Wistar rat assessed as AST level at 400 mg/kg, po after 28 days (reference value: 119.4 +/- 9.3 U/L); type: organism-based; settings: in vivo, 672 h, time 28 day
[27] = Toxicity in female Wistar rat assessed as creatinine level at 400 mg/kg, po after 28 days (reference value: 0.6 +/- 0.04 mg/dl); type: organism-based; settings: in vivo, 672 h, time 28 day
[28] = Half life in Wistar rat at 10 mg/kg, po up to 24 hrs; type: ADME, organism-based; settings: in vivo; procedure, shortened: as §1
[29] = Toxicity in male Wistar rat assessed as ratio of thymus to body weight at 100 mg/kg, po after 28 days (reference value: 0.148 +/- 0.023); type: organism-based; settings: in vivo, 672 h, time 28 day
[30] = Toxicity in male Wistar rat assessed as ratio of epididymides to body weight at 100 mg/kg, po after 28 days (reference value: 0.361 +/- 0.028); type: organism-based; settings: in vivo, 672 h, time 28 day
[31] = Toxicity in female Wistar rat assessed as AST level at 200 mg/kg, po after 28 days (reference value: 128.84 +/- 21.42 U/L); type: organism-based; settings: in vivo, 672 h, time 28 day
[32] = Toxicity in male Wistar rat assessed as globulin level at 200 mg/kg, po after 28 days (reference value: 2.62 +/- 0.12 g/dl); type: organism-based; settings: in vivo, 672 h, time 28 day
[33] = Toxicity in female Wistar rat assessed as ratio of kidney to body weight at 400 mg/kg, po after 28 days (reference value: 0.801 +/- 0.071); type: organism-based; settings: in vivo, 672 h, time 28 day
[34] = Toxicity in male Wistar rat assessed as ratio of spleen to body weight at 400 mg/kg, po after 28 days (reference value: 0.206 +/- 0.026); type: organism-based; settings: in vivo, 672 h, time 28 day

## Cc1c(Oc2cccc(/C=C3\SC(=O)NC3=O)c2)ncnc1OC1CCN(C(=O)OC(C)(C)C)CC1
[1]
  k el at 24 h: 1.94e-05 s⁻¹
[2]
  Activity: 2.53 g/dL
[3]
  Activity: 0.57 mg/dL
[4]
  AUC(0-t) at 24 h: 1770 ng·h/mL
[5]
  Activity: 3.65 g/dL
[6]
  Ratio: 0.845
[7]
  Activity: 3.54 g/dL
[8]
  half-life: 3.09 h
[9]
  Activity: 164.68 U/L
[10]
  Ratio: 0.023
[11]
  Activity: 87.56 mg/dL
[12]
  Activity: 0.63 mg/dL
Rattus norvegicus
  Activity: inactive
[13]
  NOAEL at 672 h: > 400 mg/kg
[14]
  Ratio: 0.347
[15]
  Ratio: 0.244
[16]
  Activity: 123.93 U/L
[17]
  Activity: 103.72 U/L
[18]
  Ratio: 0.429
[19]
  Ratio: 3.172
[20]
  Activity: 114.13 U/L
[21]
  Activity: 46.42 mg/dL
[22]
  k el at 24 h: 9.17e-05 s⁻¹
[23]
  Tmax: 1.5 h
[24]
  Ratio: 0.196
[25]
  Ratio: 0.257
[26]
  Activity: 116.36 U/L
[27]
  Activity: 0.6 mg/dL
[28]
  half-life: 12.3 h
[29]
  Ratio: 0.167
[30]
  Ratio: 0.371
[31]
  Activity: 128.19 U/L
[32]
  Activity: 2.64 g/dL
[33]
  Ratio: 0.806
[34]
  Ratio: 0.211
